Consider 15 compounds from ChEMBL document CHEMBL1914413, “Using the pER8:GUS reporter system to screen for phytoestrogens from Caesalpinia sappan” (J Nat Prod, 2011).

Active and inactive are the calls of the source. The calls are words filed in the database; no cut-off is given here.

Assay [1] deals with MCF7. The assay can be described thus: Antiestrogenic activity in human ER-positive MCF7 cells assessed as inhibition of 17beta estradiol-induced cell proliferation at 1 to 20 uM after 48 hrs by MTT assay. The assay is classed as functional, cell-based. (Tetrazolium assays rely on reduction of a dye to a coloured formazan, in cell work by metabolically active cells.)
For assay [2], the system named is Arabidopsis thaliana. Briefly: Estrogenic activity in transgenic Arabidopsis thaliana transfected with pER8:GUS plasmid assessed as beta-glucuronidase expression at 150 to 280 uM after 48 hrs using 4-methylumbelliferyl-beta-D-glucuronide by fluorometric assay. It counts as functional, organism-based. The method in brief: (§1)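 Transgenic Arabidopsis pER8:GUS plants are incubated with or without test compound. GUS expression is quantified by fluorometric assay. 17β-Estradiol is the positive control, run over 0.01–100 μM.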

For assay [3], the system named is Arabidopsis thaliana. Briefly: Estrogenic activity in transgenic Arabidopsis thaliana transfected with pER8:GUS plasmid assessed as beta-glucuronidase expression at 500 uM after 48 hrs using 4-methylumbelliferyl-beta-D-glucuronide by fluorometric assay. The assay is classed as functional, organism-based. In outline:
as §1

Assay [4] in a line: (§2) Cytotoxicity against human Hep3B cells after 3 days by MTT assay. It counts as functional, cell-based, Hep 3B2. Conditions: 72 h.
Assay [5] has as its system MCF7. The assay can be described thus: Estrogenic activity in human ER-positive MCF7 cells assessed as secreted alkaline phosphatase activity at 20 uM after 48 hrs by phospha-light reporter chemiluminescence assay. The assay is classed as functional, cell-based.
The subject of assay [6] is MCF7. Briefly: Antiestrogenic activity in human ER-positive MCF7 cells assessed as inhibition of 17beta estradiol-induced secreted alkaline phosphatase activity at 1 to 20 uM after 48 hrs by phospha-light reporter chemiluminescence assay. The assay is classed as functional, cell-based.
Assay [7] has as its system Arabidopsis thaliana. Briefly: Estrogenic activity in transgenic Arabidopsis thaliana transfected with pER8:GUS plasmid assessed as beta-glucuronidase expression after 48 hrs using 4-methylumbelliferyl-beta-D-glucuronide by fluorometric assay. The assay is classed as functional. The method in brief:
as §1

For assay [8], the system named is MCF7. Briefly: Cytotoxicity against human MCF7 cells after 3 days by MTT assay. It counts as functional, cell-based.
Another assay deals with MDA-MB-231. The assay can be described thus: Cytotoxicity against human MDA-MB-231 cells after 3 days by MTT assay. The assay is classed as functional, cell-based.
For another assay, the system named is A549. Briefly: Cytotoxicity against human A549 cells after 3 days by MTT assay. It counts as functional, cell-based. The settings on record: for IC50: A549, 72 h.
A further assay concerns Ca9-22. The assay can be described thus: Cytotoxicity against human Ca9-22 cells after 3 days by MTT assay. Conditions: for IC50: Ca9-22, 72 h. It counts as functional, cell-based.
For another assay, the system named is Hep 3B2. The assay is described as §2. The assay is classed as functional, cell-based.
The next assay relates to HepG2. The assay can be described thus: Cytotoxicity against human HepG2 cells after 3 days by MTT assay. The assay is classed as functional, cell-based.
The subject of assay [9] is MCF7. The assay can be described thus: Estrogenic activity in human ER-positive MCF7 cells assessed as secreted alkaline phosphatase activity after 48 hrs by phospha-light reporter chemiluminescence assay. It counts as functional, cell-based.
Assay [10] relates to MCF7. Briefly: Estrogenic activity in human ER-positive MCF7 cells assessed as secreted alkaline phosphatase activity at 0.01 nM after 48 hrs by phospha-light reporter chemiluminescence assay. It counts as functional, cell-based.
Assay [11] relates to MCF7. The assay can be described thus: Antiestrogenic activity in human ER-positive MCF7 cells assessed as inhibition of 17beta estradiol-induced secreted alkaline phosphatase activity at 20 nM after 48 hrs by phospha-light reporter chemiluminescence assay. It counts as functional, cell-based.
The test system of assay [12] is MCF7. The assay can be described thus: Antiestrogenic activity in human ER-positive MCF7 cells assessed as inhibition of 17beta estradiol-induced secreted alkaline phosphatase activity at 2 nM after 48 hrs by phospha-light reporter chemiluminescence assay. It counts as functional, cell-based.

On to `Oc1ccc2c(c1)OC[C@]1(O)Cc3cc(O)c(O)cc3[C@H]21` [BRAZILIN], for which the inhibition result with MCF7 [1] and in the assay on MCF7 [6] was “Active” in each case. Moreover, the result in the assay on Arabidopsis thaliana [2] and with MCF7 [5] was inactive. The result in the assay with Arabidopsis thaliana [3] was Active. Also, the IC50 (usually the concentration that gives 50% inhibition) in assay [4] was found to be 15.9 µM.
Regarding `O=C1c2ccc(O)cc2OC[C@]1(O)Cc1ccc(O)cc1`, in the assay with Arabidopsis thaliana [7], the MAC turned out to be 10.9 µM. Besides, the result in the assay with MCF7 [8], in the assay on MDA-MB-231, in the assay on A549, in the assay with Ca9-22, with Hep 3B2 and in the assay on HepG2 was inactive. In addition, the outcome in the assay on MCF7 [5] was Active. The Activity result in the assay with MCF7 [9] is “Dose-dependent effect”.
Consider `O=C1C=C2CC3(O)COc4cc(O)ccc4C3=C2C=C1O` (configuration not stated) [BRAZILEIN], for which the inhibition entry in the assay on MCF7 [1] and in the assay on MCF7 [6] was “Active” in each case. In addition, the outcome in the assay with Arabidopsis thaliana [2] and in the assay with MCF7 [5] was inactive. In addition, the result in the assay on Arabidopsis thaliana [3] was Active. In assay [4], this compound returned an IC50 of 12 µM.
Take `Oc1ccc(C[C@@]2(O)COc3cc(O)ccc3[C@@H]2O)cc1`: the outcome with Arabidopsis thaliana [2], with MCF7 [8], in the assay with MDA-MB-231, with A549, in the assay on Ca9-22 and with Hep 3B2 was inactive. The outcome in the assay with HepG2 was inactive. The outcome with Arabidopsis thaliana [3] was Active.
The compound `COc1cccc2c1C(=O)c1c(O)c3c(c(O)c1C2=O)C[C@@](O)(C(=O)CO)C[C@@H]3O[C@H]1C[C@H](N)[C@H](O)[C@H](C)O1` [DOXORUBICIN] gave an IC50 in [4] of 1.03 µM.
For the compound `C[C@]12CC[C@@H]3c4ccc(O)cc4CC[C@H]3[C@@H]1CC[C@@H]2O`, the Activity result with Arabidopsis thaliana [7] is “Dose-dependent effect”. Also, the result in the assay with MCF7 [10] was Active.
Consider `CC1(C)O[C@H]2c3ccc(O)cc3OC[C@@]2(Cc2ccc(O)c(O)c2)O1`, for which the result in the assay with Arabidopsis thaliana [2], in the assay on MCF7 [8], in the assay on MDA-MB-231, in the assay with A549, in the assay on Ca9-22 and with Hep 3B2 was inactive. The result in the assay with HepG2 was inactive. For the same compound, the result in the assay on Arabidopsis thaliana [3] and with MCF7 [5] was Active.
With `Oc1ccc(C[C@@]2(O)COc3cc(O)ccc3[C@H]2O)cc1`, the result with Arabidopsis thaliana [2], in the assay with MCF7 [8], in the assay with MDA-MB-231, in the assay with A549, in the assay with Ca9-22 and in the assay with Hep 3B2 was inactive. The result in the assay on HepG2 was inactive. In addition, the result in the assay with Arabidopsis thaliana [3] was Active.
For the compound `O=C1c2ccc(O)cc2OC[C@@H]1Cc1ccc(O)c(O)c1`, in the assay with Arabidopsis thaliana [7], the MAC stood at 2.7 µM. Further, the outcome in the assay with MCF7 [8], with MDA-MB-231, with A549, with Ca9-22, in the assay on Hep 3B2 and in the assay on HepG2 was inactive. The outcome with MCF7 [5] was Active. Also, the Activity entry with MCF7 [9] was “Dose-dependent effect”.
Turning to `O=C1c2ccc(O)cc2OC[C@@H]1O`, the outcome in the assay with Arabidopsis thaliana [2], with MCF7 [8], in the assay on MDA-MB-231, in the assay with HepG2 and with MCF7 [5] was inactive. In addition, the outcome in the assay with Arabidopsis thaliana [3] was Active. For the same compound, the IC50 with A549 turned out to be 80.7 µM; with Ca9-22, 62.2 µM; in assay [4] it was 47.2 µM.
As for `O=c1c(-c2ccc(O)cc2)coc2cc(O)cc(O)c12`, the Activity entry with MCF7 [9] is “Dose-dependent effect”. The inhibition result with MCF7 [6] was “Active”.
In the case of `O=c1c(O)coc2cc(O)ccc12`, in the assay on Arabidopsis thaliana [7], the MAC came out at 8.8 µM. Besides, the outcome in the assay with MCF7 [8], in the assay with MDA-MB-231, in the assay with A549, in the assay with Ca9-22, in the assay on Hep 3B2 and in the assay with HepG2 was inactive. For the same compound, in the assay with MCF7 [5], the outcome was Active.
As for `CC/C(=C(\c1ccccc1)c1ccc(OCCN(C)C)cc1)c1ccccc1`, the inhibition entry with MCF7 [11] is “Active”.
Take `COc1cc(O)ccc1C(=O)/C=C/c1ccc(O)cc1`: the MAC with Arabidopsis thaliana [7] was 2.8 µM. In addition, the IC50 is 51.4 µM in the assay with MCF7 [8] (MCF7, 72 h); 44.4 µM in the assay on MDA-MB-231 (MDA-MB-231, 72 h); 32.6 µM in the assay with A549; 57.6 µM with Ca9-22; 17.9 µM in assay [4]; 7.37 µM in the assay on HepG2 (HepG2, 72 h). Also, the result with MCF7 [5] was Active.
Turning to `O=C(c1ccc(OCCN2CCCCC2)cc1)c1c(-c2ccc(O)cc2)sc2cc(O)ccc12`, the inhibition result in the assay with MCF7 [12] is “Active”.
